Drawing on the array DNA melting data of Ke et al. (doi:10.1101/2024.01.08.574731), this text covers folding enthalpy and Tm for 38 sequences.

Data set [1] can be described thus: folding enthalpy; higher = less favourable; fluorescence melt of hairpins on a sequencing array, two-state fit. Particulars: sodium 0.088 M. An outline of the steps: (§1)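 On a sequenced MiSeq flow cell, library hairpins with annealed Cy3 and quencher oligos were imaged for Cy3 fluorescence in 2.5 °C steps up to 60 °C, in 50 mM Na-HEPES pH 8.0, 25 mM NaCl. Normalisation used pre-quench Cy3 and control constructs. Bootstrapped two-state fits gave melting temperature and folding enthalpy, combined by inverse variance across four replicates and with fitted temperatures raised by 9.35 °C to match UV melts.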

A short description of data set [2]: melting temperature; fluorescence melt of hairpins on a sequencing array, two-state fit, raised by 9.35 °C to match UV melts. The conditions noted are these: sodium 0.088 M. Put shortly:
as §1

On to GATCTGCCGCCAGATC ((((((....)))))), for which the folding enthalpy in data set [1] was -31.9 kcal/mol. Further, the Tm in data set [2] was determined as 51.4 °C.

As for GATCTGCCGTCAGATC ((((((....)))))), the folding enthalpy in data set [1] is -37.8 kcal/mol. In addition, the Tm in data set [2] was determined as 50.2 °C.

Consider GATCTGCGAAAGCACATC (((.(((....))).))), for which the folding enthalpy in data set [1] is -13.5 kcal/mol. Further, the Tm in data set [2] was 30.4 °C.

For the sequence GATCTGCGACAGATC ((((((...)))))), in data set [1], the folding enthalpy was -26.2 kcal/mol. In addition, in data set [2], the Tm is 47.3 °C.

Consider GATCTGCGGACAGATC ((((((....)))))), for which, in data set [1], the folding enthalpy is -28.2 kcal/mol. For the same sequence, in data set [2], the Tm amounted to 50.4 °C.

As to GATCTGCGTACAGATC ((((((....)))))), the folding enthalpy in data set [1] is -36.4 kcal/mol. Also, the Tm in data set [2] turned out to be 53.9 °C.

Regarding GATCTGCGTGCAGATC ((((((....)))))), the folding enthalpy in data set [1] is -34.5 kcal/mol. Besides, the Tm in data set [2] was determined as 66.7 °C.

Consider GATCTGCTCCAGATC ((((((...)))))), for which, in data set [1], the folding enthalpy was -31.1 kcal/mol. For the same sequence, in data set [2], the Tm is 50.4 °C.

For the sequence GATCTGGATCAGATC ((((((...)))))), the folding enthalpy in data set [1] is -29.6 kcal/mol. Also, in data set [2], the Tm amounted to 47.9 °C.

Take GATCTGGATCCAGATC ((((((....)))))): the folding enthalpy in data set [1] was -55.9 kcal/mol. Moreover, the Tm in data set [2] was determined as 54.1 °C.

As for GATCTGGGGGCAGATC ((((((....)))))), the folding enthalpy in data set [1] was -41 kcal/mol. For the same sequence, the Tm in data set [2] stood at 51 °C.

Turning to GATCTGGGTCAGATC ((((((...)))))), in data set [1], the folding enthalpy was -35.9 kcal/mol. Moreover, the Tm in data set [2] was 48.6 °C.

As for GATCTGGGTGCAGATC ((((((....)))))), the folding enthalpy in data set [1] was -47.2 kcal/mol. Further, the Tm in data set [2] stood at 52.5 °C.

On to GATCTGGTACAGATC ((((((...)))))), for which the folding enthalpy in data set [1] is -41.3 kcal/mol. In addition, the Tm in data set [2] is 60.8 °C.

Regarding GATCTGGTACCAGATC ((((((....)))))), the folding enthalpy in data set [1] was -37.8 kcal/mol. In addition, the Tm in data set [2] stood at 56 °C.

As to GATCTGGTCTCAGATC ((((((....)))))), the folding enthalpy in data set [1] is -43 kcal/mol. In addition, the Tm in data set [2] stood at 53 °C.

As for GATCTGGTGACAGATC ((((((....)))))), in data set [1], the folding enthalpy is -40.8 kcal/mol. In addition, in data set [2], the Tm stood at 56.4 °C.

In the case of GATCTGGTTGCAGATC ((((((....)))))), the folding enthalpy in data set [1] is -42.9 kcal/mol. In addition, the Tm in data set [2] was 51.1 °C.

As to GATCTGTAGCCAGATC ((((((....)))))), the folding enthalpy in data set [1] is -34.1 kcal/mol. Also, in data set [2], the Tm was determined as 48.6 °C.

As for GATCTGTATCAGATC ((((((...)))))), the folding enthalpy in data set [1] was -34.4 kcal/mol. The Tm in data set [2] amounted to 48.2 °C.

As to GATCTGTATGCAGATC ((((((....)))))), the folding enthalpy in data set [1] is -38.8 kcal/mol. In data set [2], the Tm was found to be 54.9 °C.

As to GATCTGTCCACAGATC ((((((....)))))), the folding enthalpy in data set [1] was -40.8 kcal/mol. The Tm in data set [2] was 55.6 °C.

For GATCTGTCCCAGATC ((((((...)))))), the folding enthalpy in data set [1] was -33.6 kcal/mol. The Tm in data set [2] worked out at 49.5 °C.

With GATCTGTCTGCAGATC ((((((....)))))), the folding enthalpy in data set [1] is -42.1 kcal/mol. Also, in data set [2], the Tm turned out to be 52.9 °C.

Turning to GATCTGTGCTCAGATC ((((((....)))))), in data set [1], the folding enthalpy was -39 kcal/mol. For the same sequence, the Tm in data set [2] worked out at 50.6 °C.

As for GATCTGTGGCAGATC ((((((...)))))), in data set [1], the folding enthalpy is -30.3 kcal/mol. For the same sequence, in data set [2], the Tm amounted to 49.1 °C.

Take GATCTGTGGGCAGATC ((((((....)))))): the folding enthalpy in data set [1] is -49.7 kcal/mol. In addition, the Tm in data set [2] was determined as 54.3 °C.

For the sequence GATCTGTGTGCAGATC ((((((....)))))), the folding enthalpy in data set [1] is -46.9 kcal/mol. Besides, in data set [2], the Tm is 56.4 °C.

With GATCTGTTGACAGATC ((((((....)))))), the folding enthalpy in data set [1] is -43.8 kcal/mol. The Tm in data set [2] came to 53.1 °C.

In the case of GATCTGTTTGCAGATC ((((((....)))))), the folding enthalpy in data set [1] is -40.6 kcal/mol. Besides, the Tm in data set [2] is 54.8 °C.

GATCTTAAAAAGATC ((((((...)))))): the folding enthalpy in data set [1] is -27.5 kcal/mol. Besides, the Tm in data set [2] was found to be 42.7 °C.

Turning to GATCTTAACCAAGATC ((((((....)))))), in data set [1], the folding enthalpy is -33.7 kcal/mol. In data set [2], the Tm is 42.9 °C.

As to GATCTTAATAAGATC ((((((...)))))), the folding enthalpy in data set [1] is -24.4 kcal/mol. In addition, the Tm in data set [2] stood at 39.8 °C.

Consider GATCTTACACAAGATC ((((((....)))))), for which the folding enthalpy in data set [1] is -28.2 kcal/mol. Besides, the Tm in data set [2] is 42.7 °C.

Regarding GATCTTACCAAGATC ((((((...)))))), in data set [1], the folding enthalpy was -33 kcal/mol. The Tm in data set [2] was 45.6 °C.

GATCTTACGAAAGATC ((((((....)))))): the folding enthalpy in data set [1] is -26.4 kcal/mol. Also, the Tm in data set [2] was determined as 39.4 °C.

For the sequence GATCTTACGGAAGATC ((((((....)))))), the folding enthalpy in data set [1] was -29.2 kcal/mol. The Tm in data set [2] worked out at 44.1 °C.

As to GATCTTACTAAGATC ((((((...)))))), the folding enthalpy in data set [1] was -34.4 kcal/mol. For the same sequence, the Tm in data set [2] amounted to 42.6 °C.
